Measurements taken from publication PMC6322912 (Biochemistry, 2018).

target: T1, SAMHD1 (Homo sapiens, UniProt Q9Y3Z3); assay: b4NPP–SAMHD1 HTS; type: biochemical; details: increasing concentrations of dGTP; normalized to no dGTP
Method in brief: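 Recombinant SAMHD1 was expressed in E. coli BL21* as an MBP fusion, tag-cleaved, and purified by heparin and size-exclusion chromatography. Nucleotide was added, then 2 mM final b4NPP. A410 was read over 45 min; rates came from 0–20 min slopes, with no-enzyme baseline.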

T1 sequence (Q9Y3Z3 whole entry, the tested form may be a part): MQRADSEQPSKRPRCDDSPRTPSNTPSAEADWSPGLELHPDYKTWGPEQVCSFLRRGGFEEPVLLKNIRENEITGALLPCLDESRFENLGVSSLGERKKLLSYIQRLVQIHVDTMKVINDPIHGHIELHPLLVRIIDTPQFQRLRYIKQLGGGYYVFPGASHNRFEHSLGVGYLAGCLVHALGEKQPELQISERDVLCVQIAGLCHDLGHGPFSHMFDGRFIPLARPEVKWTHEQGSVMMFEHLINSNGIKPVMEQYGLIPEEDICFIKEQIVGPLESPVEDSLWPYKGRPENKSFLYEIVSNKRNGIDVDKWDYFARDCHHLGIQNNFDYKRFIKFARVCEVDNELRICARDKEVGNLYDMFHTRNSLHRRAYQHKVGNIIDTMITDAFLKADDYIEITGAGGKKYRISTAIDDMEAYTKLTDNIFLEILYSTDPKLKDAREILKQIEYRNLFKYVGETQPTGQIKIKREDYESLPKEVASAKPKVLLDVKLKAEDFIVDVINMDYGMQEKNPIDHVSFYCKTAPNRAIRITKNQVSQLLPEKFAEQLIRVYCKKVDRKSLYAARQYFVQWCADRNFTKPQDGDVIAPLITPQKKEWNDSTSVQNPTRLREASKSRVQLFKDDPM

SMILES | Inhibition of SAMHD1-mediated b4NPP hydrolysis
Nc1nc2c(ncn2[C@H]2C[C@H](O)[C@@H](COP(=O)(O)OP(=O)(O)OP(=O)(O)O)O2)c(=O)[nH]1 [dGTP] | completely inhibited

target: T1, SAMHD1; assay: Dose–response SAMHD1 dNTPase assay; type: biochemical; details: not given

SMILES | IC50 [µM]
Nc1cc(-c2ccncc2)c[nH]c1=O [Amrinone] | < 250
CC1=C(CC(=O)O)c2cc(F)ccc2/C1=C\c1ccc([S+](C)[O-])cc1 (stereo not shown) [Sulindac] | < 250
COC(=O)c1ccc(O)c2nc3c(C=O)c(O)cc(O)c3nc12 [Lomofungin] | < 250
N[C@@H](Cc1cc(I)c(Oc2cc(I)c(O)c(I)c2)c(I)c1)C(=O)O [L-Thyroxine] | < 250
CC1=C(/C=C/C(C)=C/C=C/C(C)=C/C(=O)O)C(C)(C)CCC1 [retinoic acid] | < 250
CC(C)(O)c1ccccc1CC[C@@H](SCC1(CC(=O)O)CC1)c1cccc(/C=C/c2ccc3ccc(Cl)cc3n2)c1 [Montelukast] | < 250
CN1C[C@H](C(=O)N[C@]2(C)O[C@@]3(O)[C@@H]4CCCN4C(=O)[C@H](Cc4ccccc4)N3C2=O)C=C2c3cccc4[nH]cc(c34)C[C@H]21 [Ergotamine] | < 250
CC[C@H](c1ccc(O)cc1)[C@@H](CC)c1ccc(O)cc1 [Hexestrol] | < 250

same assay, conditions: 150 μM dCTP substrate; tetramer preformed with 10 μM GTP and 25 μM dATPαS

SMILES | Inhibition of preactivated SAMHD1 dCTPase activity
Nc1nc2c(ncn2[C@H]2C[C@H](O)[C@@H](COP(O)(=S)OP(=O)(O)OP(=O)(O)O)O2)c(=O)[nH]1 (stereo partly drawn) [dGTPαS, deoxyguanosine triphosphate α S] | inhibition

same assay, conditions: read-out: SAMHD1 inhibition in dose–response dNTPase assays

SMILES | inhibition at 500 µM [%]
CCCCCOC(=O)Nc1nc(=O)n([C@@H]2O[C@H](C)[C@@H](O)[C@H]2O)cc1F [Capecitabine] | ~25
Nc1nc2c(ncn2CCC(CO)CO)c(=O)[nH]1 [Penciclovir] | ~25
CC(=O)CCCCn1c(=O)c2c(ncn2C)n(C)c1=O [Pentoxifylline] | ~25
